From ChEMBL document CHEMBL3407460, “Synthesis of novel thiazole-based 8,9-dihydro-7H-pyrimido[4,5-b][1,4]diazepines as potential antitumor and antifungal agents” (2015) come the findings set out here.

What all share (format): functional
Test [1] can be described thus: Antitumor activity against human SF539 cells after 48 hrs by Sulforhodamine B assay. As to conditions: SF-539, 48 h; for CC50: read-out: LC50 (the source's name). In outline: (§1)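 NCI 60-cell-line screen. Secondary five-dose test at 100, 10, 1.0, 0.1 and 0.01 µM with continuous drug exposure for 48 h. Cell growth was estimated by sulforhodamine B protein staining. […] LC50 was also reported.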
Background: In SRB staining, fixed cells bind dye roughly in proportion to their protein.

The test system of test [2] is Malme-3M. Kind of test: Antitumor activity against human MALME-3M cells after 48 hrs by Sulforhodamine B assay. As to conditions: for CC50: read-out: LC50 (the source's name). In outline: as §1
Test [3] is described as follows: Antitumor activity against human LOXIMVI cells after 48 hrs by Sulforhodamine B assay. The note with it: LOX IMVI; for CC50: read-out: LC50 (the source's name). In outline:
as §1

The subject of test [4] is A549. As to the kind of experiment: Antitumor activity against human A549 cells after 48 hrs by Sulforhodamine B assay. The note with it: A549, 48 h; for CC50: read-out: LC50 (the source's name). In outline:
as §1

The subject of test [5] is K562. Kind of test: Antitumor activity against human K562 cells after 48 hrs by Sulforhodamine B assay. As to conditions: K562, 48 h; for CC50: read-out: LC50 (the source's name). The essentials: as §1
Test [6] is described as follows: Antitumor activity against human OVCAR8 cells after 48 hrs by Sulforhodamine B assay. As to conditions: OVCAR-8, 48 h. The essentials:
as §1

The test system of test [7] is SW-620. As to the kind of experiment: Antitumor activity against human SW620 cells after 48 hrs by Sulforhodamine B assay. As to conditions: SW-620, 48 h; for CC50: read-out: LC50 (the source's name). In outline:
as §1

The nature of test [8]: Antitumor activity against human OVCAR3 cells after 48 hrs by Sulforhodamine B assay. As to conditions: OVCAR-3, 48 h; for CC50: read-out: LC50 (the source's name). The essentials:
as §1

Some results are limits rather than exact numbers.

With `Cc1ccc(C2=Nc3c(N)ncnc3NC(c3sc(Cl)nc3Cl)C2)cc1` (configuration not stated), the GI50 was 2.69 µM in test [1]; 6.33 µM in test [2]; 5.39 µM in test [3]; 5.02 µM in test [4]; 1.68 µM in test [5]; 4.8 µM in test [6]. Also, the 50% growth inhibitory concentration (GI50) in test [7] came out at 3.42 µM; in test [8], 3.6 µM. The CC50 in test [1] was 33.1 µM; in test [2], 44 µM; in test [3], 43.2 µM; in test [4], 52.5 µM; in test [5] it was greater than 100 µM; in test [7], 40.7 µM. The CC50 in test [8] turned out to be 43.4 µM. In test [6], this compound yielded an LC50 (concentration killing 50% of cells) of 80.7 µM.

On to `Nc1ncnc2c1N=C(c1ccc3c(c1)OCO3)CC(c1sc(Cl)nc1Cl)N2` (configuration not stated), for which the GI50 in test [1] was 2.22 µM; in test [2] it was 14.3 µM; in test [3], 7.02 µM; in test [4], 6.47 µM; in test [5], 0.54 µM; in test [6], 4.86 µM. Moreover, the GI50 in test [7] was 2.98 µM; in test [8], 3.94 µM. Moreover, the CC50 in test [1] is 33.6 µM; in test [2], 59.2 µM; in test [3], 75.6 µM; in test [4], greater than 100 µM; in test [5] it was greater than 100 µM; in test [7], greater than 100 µM. Also, in test [8], the CC50 was determined as 66.8 µM. Moreover, in test [6], the LC50 (concentration killing 50% of cells) was greater than 100 µM.

One may read the GI50 as the concentration giving 50% growth inhibition. Lower therefore signals greater sensitivity of the cells.
